Activity calls are given as the source filed them. The rule behind the calls is not given here.
Experiments:
HeLa [1] = assay: Induction of apoptosis in human HeLa cells assessed as increase in mitochondrial ROS production at 100 nM after 48 hrs using H2DCFDA staining by flow cytometry; format: functional, cell-based
HeLa [2] = assay: Induction of apoptosis in human HeLa cells assessed activation of caspase 2 at 10 to 100 nM after 24 hrs by Western blot analysis
HeLa [3] = assay: Cell cycle arrest in human HeLa cells assessed as decrease of cell population at G1 phase at 1 to 100 nM after 48 hrs using propidium iodide staining by flow cytometry; format: functional, cell-based
HeLa [4] = assay: Induction of cell cycle arrest at G2/M phase in human HeLa cells assessed as increase in cyclin B1 expression at 10 to 100 nM by Western blot analysis; format: functional, cell-based; details: TDE = time-dependent effect
Method in brief: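 Immunoblot of HeLa lysates after 24 or 48 h of compound treatment at the indicated concentrations. Probed for cyclin B1, p-Cdc2 Y15 and Cdc25c. Slower-migrating Cdc25c bands were taken as a change in phosphorylation.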

HeLa [5] = assay: Induction of apoptosis in human HeLa cells assessed as decrease in Bcl2 expression at […] after 48 hrs by Western blot analysis; format: functional, cell-based
Method in brief: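 Treated HeLa whole-cell lysates separated by SDS-PAGE and immunoblotted for PARP cleavage, Bcl-2, Bax, pro-caspase-9 and pro-caspase-2.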

Jurkat [6] = assay: Cell cycle arrest in human Jurkat cells assessed as decrease of cell population at G1 phase at 1 to 100 nM after 24 hrs using propidium iodide staining by flow cytometry; format: functional, cell-based
HeLa [7] = assay: Induction of apoptosis in human HeLa cells assessed as cleavage of PARP at 10 to 100 nM by Western blotting; details: TDE = time-dependent effect
HeLa [8] = assay: Antiproliferative activity against human HeLa cells assessed as growth inhibition after 72 hrs by MTT assay; format: functional, cell-based
HeLa [9] = assay: Induction of apoptosis in human HeLa cells assessed as formation of large cells at 100 uM after 24 to 48 hrs using Giemsa's staining by microscopic analysis; format: functional, cell-based
Method in brief: (§1)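 HeLa treated 48 h, Giemsa stained and examined by light microscopy at 60× magnification.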

Jurkat [10] = assay: Induction of apoptosis in human Jurkat cells assessed as abnormal mitotic figures at 10 uM after 24 to 48 hrs using Giemsa's staining by microscopic analysis; format: functional, cell-based
Method in brief: (§2)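 Giemsa staining, then light-microscope examination of cell morphology. HeLa and Jurkat cells were exposed to compound for 24 and 48 h. Magnification 60×.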

HeLa [11] = assay: Induction of apoptosis in human HeLa cells assessed activation of caspase 2 at 10 to 100 nM after 48 hrs by Western blot analysis
HeLa [12] = assay: Induction of apoptosis in human HeLa cells assessed as formation of large cells at 10 uM after 24 to 48 hrs using Giemsa's staining by microscopic analysis; format: functional, cell-based; method in brief: as §1
Jurkat [13] = assay: Induction of apoptosis in human Jurkat cells assessed as abnormal mitotic figures at 100 uM after 24 to 48 hrs using Giemsa's staining by microscopic analysis; format: functional, cell-based; method in brief: as §2
HeLa [14] = assay: Induction of apoptosis in human HeLa cells assessed as increase in cell viability at 100 nM after 48 hrs by flow cytometry in presence of pan-caspase inhibitor z-VAD.fmk; format: functional, cell-based
Method in brief: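 HeLa incubated 48 h with compound at 100 nM with or without z-VAD.fmk (100 μM); viability measured, mean ± SEM of three independent experiments.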

Jurkat [15] = assay: Induction of apoptosis in human Jurkat cells assessed as formation of large cells at 100 uM after 24 to 48 hrs using Giemsa's staining by microscopic analysis; format: functional, cell-based; method in brief: as §2
Bos taurus = species on record: Bos taurus; assay: Displacement of [3H]colchicine from bovine brain tubulin at 5 uM
Method in brief: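 [3H]colchicine binding inhibition with tubulin at 1 μM, [3H]colchicine at 5 μM and test compound at 5 μM.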

HeLa [16] = assay: Induction of apoptosis in human HeLa cells assessed as reduction in p21 expression at 10 to 100 nM after 24 hrs by Western blot analysis
CCRF-CEM = assay: Antiproliferative activity against human CEM cells assessed as growth inhibition after 72 hrs by MTT assay; format: functional, cell-based
A549 = assay: Fold resistance, ratio of IC50 for human taxol-resistant A549-T12 cells to IC50 for human A549 cells; format: functional
HeLa [17] = assay: Induction of apoptosis in human HeLa cells assessed activation of caspase 9 at 10 to 100 nM after 48 hrs by Western blot analysis
Jurkat [18] = assay: Induction of apoptosis in human Jurkat cells assessed as formation of large cytoplasmic vacuoles at 10 uM after 24 to 48 hrs using Giemsa's staining by microscopic analysis; format: functional, cell-based; method in brief: as §2
Tubulin (Homo sapiens) [19] = molecular target: T1, Tubulin (Homo sapiens) (UniProt P68371+Q9H4B7+P0DPH7+P68366+Q13509+Q71U36+P04350+Q3ZCM7+P07437+P68363+Q9BQE3+Q6PEY2+Q13885+Q9BVA1+Q9BUF5); assay: Induction of microtubule disassembly in human HeLa cells assessed as complete loss of microtubules at 100 nM after 24 hrs using DAPI-staining by fluorescence microscopy; format: cell-based
Method in brief: (§3)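 HeLa cells were exposed to 10 or 100 nM compound for 24 or 48 h, then fixed. Microtubules were stained with FITC-conjugated anti-β-tubulin antibody and imaged by confocal/fluorescence microscopy at 60× magnification.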

Jurkat [20] = assay: Cell cycle arrest in human Jurkat cells assessed as increase of cell population at G2/M phase at 1 to 100 nM after 48 hrs using propidium iodide staining by flow cytometry; format: functional, cell-based
[21] = Inhibition of bovine brain tubulin polymerization after 20 mins by turbidimetric analysis; set-up: species or system Bos taurus
Method in brief: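 Purified tubulin at 10 μM was used for the assembly (polymerization) inhibition assay. IC50 is the concentration inhibiting assembly.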

HeLa [22] = assay: Induction of apoptosis in human HeLa cells assessed as multinucleation at 10 uM after 24 to 48 hrs using Giemsa's staining by microscopic analysis; format: functional, cell-based; method in brief: as §2
MCF7 = assay: Antiproliferative activity against human MCF7 cells assessed as growth inhibition after 72 hrs by MTT assay; format: functional, cell-based; details: MCF7, 72 h
Jurkat [23] = assay: Induction of apoptosis in human Jurkat cells assessed as multinucleation at 10 uM after 24 to 48 hrs using Giemsa's staining by microscopic analysis; format: functional, cell-based; method in brief: as §2
Jurkat [24] = assay: Induction of apoptosis in human Jurkat cells assessed as formation of large cytoplasmic vacuoles at 100 uM after 24 to 48 hrs using Giemsa's staining by microscopic analysis; format: functional, cell-based; method in brief: as §2
LoVo = assay: Antiproliferative activity against human doxorubicin-resistant LoVo cells overexpressing P-gp assessed as growth inhibition after 72 hrs by MTT assay; format: functional, cell-based
Tubulin (Homo sapiens) [25] = molecular target: T1, Tubulin (Homo sapiens); assay: Induction of microtubule disassembly with spherical morphology in human HeLa cells at 10 nM after 24 hrs using DAPI-staining by fluorescence microscopy; format: cell-based; method in brief: as §3
HeLa [26] = assay: Induction of apoptosis in human HeLa cells assessed as abnormal mitotic figures at 100 uM after 24 to 48 hrs using Giemsa's staining by microscopic analysis; format: functional, cell-based; method in brief: as §1

CCOc1ccc(-c2sc(N)nc2-c2cc(OC)c(OC)c(OC)c2)cc1
Activity (HeLa [1]): Active | Activity (HeLa [2]): Active | Activity (HeLa [3]): Active | Activity (HeLa [4]): tde | Activity (HeLa [5]): Active | Activity (Jurkat [6]): Active | Activity (HeLa [7]): tde | IC50 (HeLa [8]): 0.03 nM | Activity (HeLa [9]): Active | Activity (Jurkat [10]): Active | Activity (HeLa [11]): Active | Activity (HeLa [12]): Active | Activity (Jurkat [13]): Active | Activity (HeLa [14]): inactive | Activity (Jurkat [15]): Active | inhibition (Bos taurus): 95% | Activity (HeLa [16]): Active | IC50 (CCRF-CEM): 0.9 nM | Ratio IC50 (A549): 2.2 | Activity (HeLa [17]): inactive | Activity (Jurkat [18]): Active | Activity (Tubulin (Homo sapiens) [19]): Active | Activity (Jurkat [20]): Active | IC50 [21]: 610 nM | Activity (HeLa [22]): Active | IC50 (MCF7): 44 nM | Activity (Jurkat [23]): Active | Activity (Jurkat [24]): Active | IC50 (LoVo): 0.6 nM | Activity (Tubulin (Homo sapiens) [25]): Active | Activity (HeLa [26]): Active
